Laboratory results reported in ChEMBL document CHEMBL1138658, “Novel 2-aminotetralin and 3-aminochroman derivatives as selective serotonin 5-HT7 receptor agonists and antagonists” (J Med Chem, 2004).
pIC50, pKi: −log10 of the molar value.

How the values were obtained:
[1] = target: 5-hydroxytryptamine receptor 7 (Rattus norvegicus) (UniProt P32305); test: Stimulation of cAMP production in CHO cells expressing rat 5-hydroxytryptamine 7 receptor; format: functional, cell-based
Summary of the method: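 cAMP production in CHO cells expressing rat 5-HT7 receptor. Efficacy is expressed as percent of the 5-HT-stimulated production.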

[2] = target: 5-hydroxytryptamine receptor 4 (Cavia porcellus, UniProt O70528); test: Inhibition of [3H]- GR-113808 binding to guinea pig striatum 5-HT4 receptor; format: tissue-based
[3] = target: Muscarinic acetylcholine receptor; test: Inhibition of [3H]- QNB binding to rat cortex muscarinic receptor
[4] = target: T1, 5-hydroxytryptamine receptor 7 (Rattus norvegicus, UniProt P32305); test: Inhibition of [3H]5-HT binding to rat 5-HT7 receptor
Summary of the method: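 Displacement of [3H]-5-HT from rat 5-HT7 receptor expressed in CHO or Sf9 cells.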

[5] = target: T2, 5-hydroxytryptamine receptor 6 (Rattus norvegicus, UniProt P31388); test: Inhibition of [3H]5-HT binding to rat 5-HT6 receptor
[6] = Inhibition of [3H]- LSD binding to 5-HT5 receptor expressed in CHO cells; format: cell-based
[7] = target: T1, 5-hydroxytryptamine receptor 7; test: Inhibition of [3H]-5-HT binding to rat 5-hydroxytryptamine 7 receptor
Summary of the method: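 Rat 5-HT7 receptor expressed in CHO or Sf9 cells; [3H]-5-HT radioligand displacement.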

[8] = target: Serotonin 3 (5-HT3) receptor; test: Inhibition of [3H]GR-65630 binding to rabbit ileum muscularis 5-HT3 receptor; format: tissue-based, Oryctolagus cuniculus
[9] = target: T3, Adrenergic receptor alpha-1 (Rattus norvegicus, UniProt P15823+P23944+P43140); test: Inhibition of [3H]prazosin binding to rat cortex Alpha 1 receptor
T3 sequence (P15823 whole entry): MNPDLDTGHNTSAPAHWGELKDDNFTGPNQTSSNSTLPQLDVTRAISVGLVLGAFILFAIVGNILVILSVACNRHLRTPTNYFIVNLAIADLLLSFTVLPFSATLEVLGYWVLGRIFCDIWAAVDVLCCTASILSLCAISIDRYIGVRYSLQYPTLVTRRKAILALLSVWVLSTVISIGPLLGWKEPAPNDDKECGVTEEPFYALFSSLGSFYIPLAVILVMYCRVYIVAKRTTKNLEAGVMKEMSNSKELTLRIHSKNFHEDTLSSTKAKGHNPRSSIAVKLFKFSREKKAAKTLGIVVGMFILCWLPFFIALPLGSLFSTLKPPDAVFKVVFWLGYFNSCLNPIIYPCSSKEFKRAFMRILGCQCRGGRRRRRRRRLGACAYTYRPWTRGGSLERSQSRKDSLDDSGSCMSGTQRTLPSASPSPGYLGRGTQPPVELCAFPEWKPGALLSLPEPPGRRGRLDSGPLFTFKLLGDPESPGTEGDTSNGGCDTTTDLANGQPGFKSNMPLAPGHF
T3 sequence (P23944 whole entry): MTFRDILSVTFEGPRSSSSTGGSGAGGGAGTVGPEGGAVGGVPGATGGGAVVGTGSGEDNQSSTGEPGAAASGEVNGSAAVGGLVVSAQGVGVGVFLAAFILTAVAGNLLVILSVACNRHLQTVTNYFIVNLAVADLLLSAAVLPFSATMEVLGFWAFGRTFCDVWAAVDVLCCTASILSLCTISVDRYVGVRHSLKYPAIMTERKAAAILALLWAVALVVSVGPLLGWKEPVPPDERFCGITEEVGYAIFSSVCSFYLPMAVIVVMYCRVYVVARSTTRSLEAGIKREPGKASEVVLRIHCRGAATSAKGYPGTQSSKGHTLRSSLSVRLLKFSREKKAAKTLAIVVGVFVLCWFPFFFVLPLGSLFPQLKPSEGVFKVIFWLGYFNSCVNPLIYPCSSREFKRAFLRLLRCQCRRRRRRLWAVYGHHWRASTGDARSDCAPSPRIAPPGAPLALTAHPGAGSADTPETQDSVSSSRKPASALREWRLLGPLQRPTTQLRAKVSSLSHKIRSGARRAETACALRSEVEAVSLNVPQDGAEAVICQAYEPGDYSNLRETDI
T3 sequence (P43140 whole entry): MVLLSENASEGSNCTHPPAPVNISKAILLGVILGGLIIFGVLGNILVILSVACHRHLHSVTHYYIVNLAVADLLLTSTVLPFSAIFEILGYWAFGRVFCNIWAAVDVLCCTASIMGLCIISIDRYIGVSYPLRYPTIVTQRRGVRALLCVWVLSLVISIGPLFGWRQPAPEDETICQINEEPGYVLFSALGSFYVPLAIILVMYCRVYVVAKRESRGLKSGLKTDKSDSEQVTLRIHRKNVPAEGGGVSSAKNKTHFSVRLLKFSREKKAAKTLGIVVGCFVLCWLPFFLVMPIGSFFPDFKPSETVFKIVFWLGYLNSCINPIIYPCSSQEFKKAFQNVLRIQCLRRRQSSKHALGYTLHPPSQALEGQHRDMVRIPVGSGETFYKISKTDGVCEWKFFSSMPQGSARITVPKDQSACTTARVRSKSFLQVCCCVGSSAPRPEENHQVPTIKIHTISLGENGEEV

[10] = target: T2, 5-hydroxytryptamine receptor 6; test: Inhibition of [3H]-5-HT binding to rat 5-HT6 receptor

T1 sequence (P32305 whole entry): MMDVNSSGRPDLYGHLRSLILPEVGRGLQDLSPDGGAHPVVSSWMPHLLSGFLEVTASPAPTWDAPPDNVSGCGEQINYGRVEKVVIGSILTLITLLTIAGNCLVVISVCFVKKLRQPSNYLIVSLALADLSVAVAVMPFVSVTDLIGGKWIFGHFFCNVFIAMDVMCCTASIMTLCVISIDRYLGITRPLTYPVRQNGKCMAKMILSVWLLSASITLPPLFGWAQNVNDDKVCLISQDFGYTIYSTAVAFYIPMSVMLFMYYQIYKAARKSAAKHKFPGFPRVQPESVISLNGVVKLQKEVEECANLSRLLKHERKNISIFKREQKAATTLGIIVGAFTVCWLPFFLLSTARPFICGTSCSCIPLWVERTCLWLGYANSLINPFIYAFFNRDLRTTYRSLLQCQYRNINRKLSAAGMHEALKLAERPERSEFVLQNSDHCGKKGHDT
5-hydroxytryptamine receptor 7 (Rattus norvegicus), sequence (P32305 whole entry): as above
T2 sequence (P31388 whole entry): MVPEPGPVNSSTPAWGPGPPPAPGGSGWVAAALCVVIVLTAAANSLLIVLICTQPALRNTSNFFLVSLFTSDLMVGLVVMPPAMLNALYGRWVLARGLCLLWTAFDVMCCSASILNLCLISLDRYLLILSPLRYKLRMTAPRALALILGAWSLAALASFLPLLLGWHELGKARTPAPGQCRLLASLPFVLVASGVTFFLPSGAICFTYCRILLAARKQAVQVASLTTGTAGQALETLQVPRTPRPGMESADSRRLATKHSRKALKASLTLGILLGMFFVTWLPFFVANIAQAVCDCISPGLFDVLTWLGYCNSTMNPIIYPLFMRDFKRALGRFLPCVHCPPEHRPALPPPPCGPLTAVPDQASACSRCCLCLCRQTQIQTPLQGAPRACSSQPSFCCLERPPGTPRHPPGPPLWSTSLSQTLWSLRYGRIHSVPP
5-hydroxytryptamine receptor 4, sequence (O70528 whole entry): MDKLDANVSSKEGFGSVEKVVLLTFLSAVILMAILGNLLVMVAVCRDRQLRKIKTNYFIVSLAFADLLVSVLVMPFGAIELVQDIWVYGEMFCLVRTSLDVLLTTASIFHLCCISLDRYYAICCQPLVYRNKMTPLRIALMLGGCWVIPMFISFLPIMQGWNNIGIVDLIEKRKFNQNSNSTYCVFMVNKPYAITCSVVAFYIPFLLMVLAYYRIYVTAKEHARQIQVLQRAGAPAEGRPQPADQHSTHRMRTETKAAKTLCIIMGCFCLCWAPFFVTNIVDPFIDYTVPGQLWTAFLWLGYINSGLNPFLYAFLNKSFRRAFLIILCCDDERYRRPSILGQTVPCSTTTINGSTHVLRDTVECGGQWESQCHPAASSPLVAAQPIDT

Row | Structure (SMILES) | Efficacy [1] [%] | pIC50 [2] | Ki [3] [nM] | pKi [4] | pIC50 [5] | pKi [6] | pKi [7] | pIC50 [8] | Ki [9] [nM] | pKi [10]
1 | COc1cccc(OC)c1-c1cccc2c1CC[C@H](N(C)C)C2 | < 10 | < 6.00 | > 1000 | 8.59 | < 6.00 | 7.19 | 8.59 | < 6.00 | 3670 | 
2 | CCCN(CCC)[C@H]1CCc2c(cccc2-c2c(OC)cccc2OC)C1 | 100 |  | > 1000 | 8.10 |  |  | 8.10 |  | > 1000 | < 6.05
